In ChEMBL document CHEMBL1145212, “Fluorinated diaryl sulfides as serotonin transporter ligands: synthesis, structure-activity relationship study, and in vivo evaluation of fluorine-18-labeled compounds as PET imaging agents” (J Med Chem, 2005):

Legend:
Rattus norvegicus [1] = test: Biodistribution of [18F]-AFE in rat striatum 60 min postinjection in vivo; format: ADME, organism-based; settings: 1 h
How it was run: (§1)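 Male Sprague-Dawley rats, three per time point, received the F-18 radioligand in saline (~20 µCi per rat at injection) by tail vein. Under CO2 anesthesia they were decapitated at 10, 30, 60, 90 or 120 min. Blood and dissected brain regions were weighed and gamma counted. Activity was decay-corrected, and injected dose was corrected for tail residual activity. Uptake was expressed as %ID/g versus injectate standards, mean ± SD.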

Rattus norvegicus [2] = test: Biodistribution of [18F]AFE in rat frontal cortex at 90 min postinjection in vivo; format: ADME, organism-based; settings: 1.5 h
How it was run: (§2)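 Male Sprague-Dawley rats, three per group, received ~20 µCi of the F-18 radioligand in saline by tail-vein injection. Rats were anesthetized with CO2 and decapitated at 10, 30, 60, 90 or 120 min. Blood and brain regions were weighed and gamma-counted. %ID/g was decay- and tail-residual-corrected against F-18 standards made from the injectate and reported as mean ± SD.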

Rattus norvegicus [3] = test: Biodistribution of [18F]AFE in rat hippocampus at 120 min postinjection in vivo; format: ADME, organism-based; settings: 2 h; how it was run: as §2
Rattus norvegicus [4] = test: Biodistribution of [18F]AFE in rat thalamus at 120 min postinjection in vivo; format: ADME, organism-based; settings: 2 h; how it was run: as §2
Rattus norvegicus [5] = test: Biodistribution of [18F]AFE in rat frontal cortex at 60 min postinjection in vivo; format: ADME, organism-based; settings: 1 h; how it was run: as §2
Rattus norvegicus [6] = test: Biodistribution of [18F]AFE in rat hypothalamus at 60 min postinjection in vivo; format: ADME, organism-based; settings: 1 h; how it was run: as §2
Rattus norvegicus [7] = test: Biodistribution of [18F]AFE in rat hypothalamus at 10 min postinjection in vivo; format: ADME, organism-based; how it was run: as §2
Rattus norvegicus [8] = test: Biodistribution of [18F]AFE in rat blood at 120 min postinjection in vivo; format: ADME, organism-based; settings: 2 h; how it was run: as §2
Rattus norvegicus [9] = organism: Rattus norvegicus; test: Specific binding of [18F]AFA in hypothalamus of rat pretreated with compound 7e; n=3; format: functional
Rattus norvegicus [10] = test: Biodistribution of [18F]AFE in rat cerebellum at 10 min postinjection in vivo; format: ADME, organism-based; how it was run: as §2
Rattus norvegicus [11] = test: Biodistribution of [18F]AFE in rat blood at 90 min postinjection in vivo; format: ADME, organism-based; settings: 1.5 h; how it was run: as §2
Rattus norvegicus [12] = test: Biodistribution of [18F]AFE in rat striatum at 120 min postinjection in vivo; format: ADME, organism-based; settings: 2 h; how it was run: as §2
Rattus norvegicus [13] = organism: Rattus norvegicus; test: Specific binding of [18F]AFA in striatum of rat pretreated with compound 7e; n=3; format: functional
Rattus norvegicus [14] = test: Biodistribution of [18F]AFE in rat hippocampus at 10 min postinjection in vivo; format: ADME, organism-based; how it was run: as §2
Rattus norvegicus [15] = test: Biodistribution of [18F]AFE in rat cerebellum at 90 min postinjection in vivo; format: ADME, organism-based; settings: 1.5 h; how it was run: as §2
Rattus norvegicus [16] = test: Biodistribution of [18F]AFE in rat frontal cortex at 120 min postinjection in vivo; format: ADME, organism-based; settings: 2 h; how it was run: as §2
Rattus norvegicus [17] = test: Biodistribution of [18F]-AFE in rat striatum at 10 min postinjection in vivo; format: ADME, organism-based; how it was run: as §1
Rattus norvegicus [18] = test: Biodistribution of [18F]-AFE in rat cerebellum at 30 min postinjection in vivo; format: ADME, organism-based; settings: 0.5 h; how it was run: as §1
Rattus norvegicus [19] = test: Biodistribution of [18F]AFE in rat hypothalamus at 90 min postinjection in vivo; format: ADME, organism-based; settings: 1.5 h; how it was run: as §2
Rattus norvegicus [20] = test: Biodistribution of [18F]AFE in rat thalamus at 30 min postinjection in vivo; format: ADME, organism-based; settings: 0.5 h; how it was run: as §2
Rattus norvegicus [21] = test: Biodistribution of [18F]AFE in rat blood at 60 min postinjection in vivo; format: ADME, organism-based; settings: 1 h; how it was run: as §2
Rattus norvegicus [22] = test: Biodistribution of [18F]AFE in rat thalamus at 60 min postinjection in vivo; format: ADME, organism-based; settings: 1 h; how it was run: as §2
Rattus norvegicus [23] = test: Biodistribution of [18F]AFE in rat blood at 10 min postinjection in vivo; format: ADME, organism-based; how it was run: as §2
Rattus norvegicus [24] = test: Biodistribution of [18F]AFE in rat thalamus at 90 min postinjection in vivo; format: ADME, organism-based; settings: 1.5 h; how it was run: as §2
Rattus norvegicus [25] = organism: Rattus norvegicus; test: Specific binding of [18F]AFA in frontal cortex of rat pretreated with compound 7e; n=3; format: functional
Rattus norvegicus [26] = test: Biodistribution of [18F]-AFE in rat blood at 30 min postinjection in vivo; format: ADME, organism-based; settings: 0.5 h; how it was run: as §1
Rattus norvegicus [27] = test: Biodistribution of [18F]AFE in rat striatum at 30 min postinjection in vivo; format: ADME, organism-based; settings: 0.5 h; how it was run: as §2
Rattus norvegicus [28] = test: Biodistribution of [18F]AFE in rat hypothalamus at 30 min postinjection in vivo; format: ADME, organism-based; settings: 0.5 h; how it was run: as §2
Rattus norvegicus [29] = organism: Rattus norvegicus; test: Specific binding of [18F]AFA in hippocampus of rat pretreated with compound 7e; n=3; format: functional
Rattus norvegicus [30] = test: Biodistribution of [18F]AFE in rat hippocampus at 60 min postinjection in vivo; format: ADME, organism-based; settings: 1 h; how it was run: as §2
Rattus norvegicus [31] = test: Biodistribution of [18F]AFE in rat cerebellum at 60 min postinjection in vivo; format: ADME, organism-based; settings: 1 h; how it was run: as §2
Rattus norvegicus [32] = test: Biodistribution of [18F]AFE in rat hypothalamus at 120 min postinjection in vivo; format: ADME, organism-based; settings: 2 h; how it was run: as §2
Rattus norvegicus [33] = organism: Rattus norvegicus; test: Specific binding of [18F]-AFA in thalamus of rat pretreated with compound 7e; n=3; format: functional
Rattus norvegicus [34] = test: Biodistribution of [18F]-AFE in rat frontal cortex at 30 min postinjection in vivo; format: ADME, organism-based; settings: 0.5 h; how it was run: as §1
Rattus norvegicus [35] = test: Biodistribution of [18F]AFE in rat thalamus at 10 min postinjection in vivo; format: ADME, organism-based; how it was run: as §2
Rattus norvegicus [36] = test: Biodistribution of [18F]AFE in rat frontal cortex at 10 min postinjection in vivo; format: ADME, organism-based; how it was run: as §2
Rattus norvegicus [37] = test: Biodistribution of [18F]-AFE in rat cerebellum at 120 min postinjection in vivo; format: ADME, organism-based; settings: 2 h; how it was run: as §1
Rattus norvegicus [38] = test: Biodistribution of [18F]-AFE in rat striatum at 90 min postinjection in vivo; format: ADME, organism-based; settings: 1.5 h; how it was run: as §1
Rattus norvegicus [39] = test: Biodistribution of [18F]AFE in rat hippocampus at 30 min postinjection in vivo; format: ADME, organism-based; settings: 0.5 h; how it was run: as §2
Rattus norvegicus [40] = test: Biodistribution of [18F]AFE in rat hippocampus at 90 min postinjection in vivo; format: ADME, organism-based; settings: 1.5 h; how it was run: as §2

CN(C)Cc1ccccc1Sc1ccc(CC[18F])cc1N
Biodistribution (Rattus norvegicus [1]): 0.21 %ID/g | Biodistribution (Rattus norvegicus [2]): 0.08 %ID/g | Biodistribution (Rattus norvegicus [3]): 0.07 %ID/g | Biodistribution (Rattus norvegicus [4]): 0.13 %ID/g | Biodistribution (Rattus norvegicus [5]): 0.19 %ID/g | Biodistribution (Rattus norvegicus [6]): 0.24 %ID/g | Biodistribution (Rattus norvegicus [7]): 0.51 %ID/g | Biodistribution (Rattus norvegicus [8]): 0.02 %ID/g | Specific binding (Rattus norvegicus [9]): 1.21 %ID/g | Biodistribution (Rattus norvegicus [10]): 0.28 %ID/g | Biodistribution (Rattus norvegicus [11]): 0.04 %ID/g | Biodistribution (Rattus norvegicus [12]): 0.08 %ID/g | Specific binding (Rattus norvegicus [13]): 0.61 %ID/g | Biodistribution (Rattus norvegicus [14]): 0.38 %ID/g | Biodistribution (Rattus norvegicus [15]): 0.03 %ID/g | Biodistribution (Rattus norvegicus [16]): 0.06 %ID/g | Biodistribution (Rattus norvegicus [17]): 0.51 %ID/g | Biodistribution (Rattus norvegicus [18]): 0.13 %ID/g | Biodistribution (Rattus norvegicus [19]): 0.14 %ID/g | Biodistribution (Rattus norvegicus [20]): 0.39 %ID/g | Biodistribution (Rattus norvegicus [21]): 0.07 %ID/g | Biodistribution (Rattus norvegicus [22]): 0.27 %ID/g | Biodistribution (Rattus norvegicus [23]): 0.25 %ID/g | Biodistribution (Rattus norvegicus [24]): 0.17 %ID/g | Specific binding (Rattus norvegicus [25]): 0.48 %ID/g | Biodistribution (Rattus norvegicus [26]): 0.13 %ID/g | Biodistribution (Rattus norvegicus [27]): 0.33 %ID/g | Biodistribution (Rattus norvegicus [28]): 0.41 %ID/g | Specific binding (Rattus norvegicus [29]): 0.65 %ID/g | Biodistribution (Rattus norvegicus [30]): 0.17 %ID/g | Biodistribution (Rattus norvegicus [31]): 0.06 %ID/g | Biodistribution (Rattus norvegicus [32]): 0.1 %ID/g | Specific binding (Rattus norvegicus [33]): 1.06 %ID/g | Biodistribution (Rattus norvegicus [34]): 0.32 %ID/g | Biodistribution (Rattus norvegicus [35]): 0.58 %ID/g | Biodistribution (Rattus norvegicus [36]): 0.62 %ID/g | Biodistribution (Rattus norvegicus [37]): 0.02 %ID/g | Biodistribution (Rattus norvegicus [38]): 0.1 %ID/g | Biodistribution (Rattus norvegicus [39]): 0.27 %ID/g | Biodistribution (Rattus norvegicus [40]): 0.09 %ID/g
